Laboratory results reported in ChEMBL document CHEMBL1158680, “Chemical constituents and biological activities of the fruit of Zanthoxylum integrifoliolum” (1999).
Active and inactive are the calls of the source. The calls are words filed in the database; no cut-off is given here.

Columns and labels:
[1] = Antiplatelet activity against rabbit platelets assessed as inhibition of PAF-induced platelet aggregation at 100 ug/ml preincubated for 3 mins by turbidimetric method; format: functional, Oryctolagus cuniculus; set-up: scale not given: the % may be the effect or the level left
How it was run: (§1)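 Washed rabbit platelets were preincubated with test sample or 0.5% DMSO vehicle for 3 min at 37 °C. Inducers were thrombin 0.1 U/mL, arachidonic acid 100 μM, collagen 10 μg/mL or PAF 2 nM. Turbidimetric read-out took platelet suspension absorbance as 0% and platelet-free Tyrode's as 100% aggregation, measured at 6 min. Results are mean ± SEM with n per entry.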

[2] = Antiplatelet activity against rabbit platelets assessed as inhibition of PAF-induced platelet aggregation at 50 ug/ml preincubated for 3 mins by turbidimetric method; format: functional, Oryctolagus cuniculus; set-up: scale not given: the % may be the effect or the level left; how it was run: as §1
[3] = Antiplatelet activity against rabbit platelets assessed as inhibition of PAF-induced platelet aggregation at 20 ug/ml preincubated for 3 mins by turbidimetric method; format: functional, Oryctolagus cuniculus; set-up: scale not given: the % may be the effect or the level left; how it was run: as §1
[4] = Antiplatelet activity against rabbit platelets assessed as inhibition of PAF-induced platelet aggregation at 10 ug/ml preincubated for 3 mins by turbidimetric method; format: functional, Oryctolagus cuniculus; set-up: scale not given: the % may be the effect or the level left; how it was run: as §1
[5] = system: Aorta; assay: Vasorelaxation activity in rat aorta assessed as inhibition of K+-induced contraction at 50 ug/ml preincubated for 15 mins relative to control; format: functional; set-up: scale not given: the % may be the effect or the level left
How it was run: (§2)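 Rat aorta was preincubated with test sample or 0.1% DMSO vehicle at 37 °C for 15 min. Contraction was then evoked with high K+ (80 mM) or norepinephrine (3 μM). Response is expressed as percent of control contraction, mean ± SEM, n = 3.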

[6] = system: Aorta; assay: Vasorelaxation activity in rat aorta assessed as inhibition of K+-induced contraction at 15 ug/ml preincubated for 15 mins relative to control; format: functional; set-up: scale not given: the % may be the effect or the level left; how it was run: as §2
[7] = system: Aorta; assay: Vasorelaxation activity in rat aorta assessed as inhibition of norepinephrine-induced phasic contraction at 50 ug/ml preincubated for 15 mins relative to control; format: functional; set-up: scale not given: the % may be the effect or the level left; how it was run: as §2
[8] = system: Aorta; assay: Vasorelaxation activity in rat aorta assessed as inhibition of norepinephrine-induced tonic contraction at 50 ug/ml preincubated for 15 mins relative to control; format: functional; set-up: scale not given: the % may be the effect or the level left; how it was run: as §2
[9] = Antiplatelet activity against rabbit platelets assessed as inhibition of thrombin-induced platelet aggregation at 100 ug/ml preincubated for 3 mins by turbidimetric method; format: functional, Oryctolagus cuniculus; set-up: scale not given: the % may be the effect or the level left; how it was run: as §1
[10] = Antiplatelet activity against rabbit platelets assessed as inhibition of thrombin-induced platelet aggregation at 50 ug/ml preincubated for 3 mins by turbidimetric method; format: functional, Oryctolagus cuniculus; set-up: scale not given: the % may be the effect or the level left; how it was run: as §1
[11] = Antiplatelet activity against rabbit platelets assessed as inhibition of thrombin-induced platelet aggregation at 20 ug/ml preincubated for 3 mins by turbidimetric method; format: functional, Oryctolagus cuniculus; set-up: scale not given: the % may be the effect or the level left; how it was run: as §1
[12] = Antiplatelet activity against rabbit platelets assessed as inhibition of thrombin-induced platelet aggregation at 10 ug/ml preincubated for 3 mins by turbidimetric method; format: functional, Oryctolagus cuniculus; set-up: scale not given: the % may be the effect or the level left; how it was run: as §1
[13] = (§3) Antiplatelet activity against rabbit platelets assessed as inhibition of arachidonic acid-induced platelet aggregation at 100 ug/ml preincubated for 3 mins by turbidimetric method; format: functional, Oryctolagus cuniculus; set-up: scale not given: the % may be the effect or the level left; how it was run: as §1
[14] = Antiplatelet activity against rabbit platelets assessed as inhibition of arachidonic acid-induced platelet aggregation at 20 ug/ml preincubated for 3 mins by turbidimetric method; format: functional, Oryctolagus cuniculus; set-up: scale not given: the % may be the effect or the level left; how it was run: as §1
[15] = Antiplatelet activity against rabbit platelets assessed as inhibition of arachidonic acid-induced platelet aggregation at 10 ug/ml preincubated for 3 mins by turbidimetric method; format: functional, Oryctolagus cuniculus; set-up: scale not given: the % may be the effect or the level left; how it was run: as §1
[16] = (§4) Antiplatelet activity against rabbit platelets assessed as inhibition of collagen-induced platelet aggregation at 100 ug/ml preincubated for 3 mins by turbidimetric method; format: functional, Oryctolagus cuniculus; set-up: scale not given: the % may be the effect or the level left; how it was run: as §1
[17] = Antiplatelet activity against rabbit platelets assessed as inhibition of collagen-induced platelet aggregation at 20 ug/ml preincubated for 3 mins by turbidimetric method; format: functional, Oryctolagus cuniculus; set-up: scale not given: the % may be the effect or the level left; how it was run: as §1
[18] = Antiplatelet activity against rabbit platelets assessed as inhibition of collagen-induced platelet aggregation at 10 ug/ml preincubated for 3 mins by turbidimetric method; format: functional, Oryctolagus cuniculus; set-up: scale not given: the % may be the effect or the level left; how it was run: as §1
[19] = system: Aorta; assay: Vasorelaxation activity in rat aorta assessed as inhibition of K+-induced contraction at 5 ug/ml preincubated for 15 mins relative to control; format: functional; set-up: scale not given: the % may be the effect or the level left; how it was run: as §2
[20] = system: Aorta; assay: Vasorelaxation activity in rat aorta assessed as inhibition of norepinephrine-induced phasic contraction at 15 ug/ml preincubated for 15 mins relative to control; format: functional; set-up: scale not given: the % may be the effect or the level left; how it was run: as §2
[21] = system: Aorta; assay: Vasorelaxation activity in rat aorta assessed as inhibition of norepinephrine-induced tonic contraction at 15 ug/ml preincubated for 15 mins relative to control; format: functional; set-up: scale not given: the % may be the effect or the level left; how it was run: as §2
[22] = (§5) Antiplatelet activity against rabbit platelets assessed as inhibition of arachidonic acid-induced platelet aggregation at 50 ug/ml preincubated for 3 mins by turbidimetric method; format: functional, Oryctolagus cuniculus; set-up: scale not given: the % may be the effect or the level left; how it was run: as §1
[23] = (§6) Antiplatelet activity against rabbit platelets assessed as inhibition of collagen-induced platelet aggregation at 50 ug/ml preincubated for 3 mins by turbidimetric method; format: functional, Oryctolagus cuniculus; set-up: scale not given: the % may be the effect or the level left; how it was run: as §1
[24] = system: Aorta; assay: Vasorelaxation activity in rat aorta assessed as inhibition of K+-induced contraction at 1 ug/ml preincubated for 15 mins relative to control; format: functional; set-up: scale not given: the % may be the effect or the level left
How it was run: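 Rat aorta preincubated with sample or DMSO (0.1%, control) at 37 °C for 15 min. Contraction then induced by high potassium (K+, 80 mM). Response expressed as percentage of control contraction, given as means ± S.E.M. (n = 3).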

[25] = system: Aorta; assay: Vasorelaxation activity in rat aorta assessed as inhibition of K+-induced contraction at 100 ug/ml preincubated for 15 mins relative to control; format: functional; set-up: scale not given: the % may be the effect or the level left; how it was run: as §2
[26] = system: Aorta; assay: Vasorelaxation activity in rat aorta assessed as inhibition of K+-induced contraction at 30 ug/ml preincubated for 15 mins relative to control; format: functional; set-up: scale not given: the % may be the effect or the level left; how it was run: as §2
[27] = system: Aorta; assay: Vasorelaxation activity in rat aorta assessed as inhibition of norepinephrine-induced phasic contraction at 100 ug/ml preincubated for 15 mins relative to control; format: functional; set-up: scale not given: the % may be the effect or the level left; how it was run: as §2
[28] = system: Aorta; assay: Vasorelaxation activity in rat aorta assessed as inhibition of norepinephrine-induced phasic contraction at 30 ug/ml preincubated for 15 mins relative to control; format: functional; set-up: scale not given: the % may be the effect or the level left; how it was run: as §2
[29] = system: Aorta; assay: Vasorelaxation activity in rat aorta assessed as inhibition of norepinephrine-induced tonic contraction at 100 ug/ml preincubated for 15 mins relative to control; format: functional; set-up: scale not given: the % may be the effect or the level left; how it was run: as §2
[30] = system: Aorta; assay: Vasorelaxation activity in rat aorta assessed as inhibition of norepinephrine-induced tonic contraction at 30 ug/ml preincubated for 15 mins relative to control; format: functional; set-up: scale not given: the % may be the effect or the level left; how it was run: as §2
[31] = system: Platelet; assay: as §3; format: functional; settings: Oryctolagus cuniculus; how it was run: as §1
[32] = system: Platelet; assay: as §5; format: functional; settings: Oryctolagus cuniculus; how it was run: as §1
[33] = system: Platelet; assay: as §4; format: functional; settings: Oryctolagus cuniculus; how it was run: as §1
[34] = system: Platelet; assay: as §6; format: functional; settings: Oryctolagus cuniculus; how it was run: as §1

SMILES | Activity [1] [%] | Activity [2] [%] | Activity [3] [%] | Activity [5] [%] | Activity [7] [%] | Activity [8] [%] | Activity [9] [%] | Activity [11] [%] | Activity [13] [%] | Activity [14] [%] | Activity [16] [%] | Activity [17] [%] | other results
CCC(=O)CC/C=C\CC/C=C/C=C/C(=O)NCC(C)C [LANYUAMIDE II] | 0 | 0 | 70.5 | 36.1 | 83.8 | 78.5 | 0 | 75.2 | 0 | 0 | 0 | 0 | Activity [4]: 77.8%; Activity [6]: 72.5%; Activity [10]: 35.9%; Activity [12]: 77.6%; Activity [15]: 44.2%; Activity [18]: 10.5%
CCCCCCC(=O)CC/C=C/C=C/C(=O)NCC(C)C [LANYUAMIDE I] | 0 | 20 | 76 | 28.6 | 77.1 | 45.5 | 8.9 | 80.4 | 0 | 15.6 | 0 | 2.7 | Activity [6]: 47.6%; Activity [19]: 82%; Activity [20]: 100%; Activity [21]: 77.1%; Activity [10]: 75.7%; Activity [22]: 0%; Activity [23]: 0%
COC(=O)C1=C(C)NC(C)=C(C(=O)OC)C1c1ccccc1[N+](=O)[O-] [NIFEDIPINE] |  |  |  |  |  |  |  |  |  |  |  |  | Activity [24]: 0%
CC(=O)[C@H]1CC[C@H]2[C@@H]3CC=C4C[C@@H](O)CC[C@]4(C)[C@H]3CC[C@]12C [PREGNENOLONE] | 77 |  |  | 93.6 | 114.1 | 102.6 | 91.8 |  | 86.5 |  | 84.7 |  | 
COc1ccc(-c2oc3c(OC)c(O)cc(O)c3c(=O)c2O)cc1 [PRUDOMESTIN] | 73.3 |  |  |  |  |  | 87.5 |  | 0 | 0 | 58.1 |  | Activity [25]: 36.7%; Activity [26]: 83.4%; Activity [27]: 20%; Activity [28]: 100.6%; Activity [29]: 46.7%; Activity [30]: 97.8%; Activity [15]: 64.5%
COc1cc2ccc(=O)oc2cc1O [SCOPOLETIN] | 78.2 |  |  | 88.4 | 91.9 | 81.6 | 89.8 |  | 80.5 |  | 80.9 |  | 
c1cc2c(cc1[C@H]1OC[C@H]3[C@@H]1CO[C@@H]3c1ccc3c(c1)OCO3)OCO2 [SESAMIN] |  |  | 83.7 |  |  |  |  | 87.8 |  | 82.3 |  | 83.2 | Activity [31]: inactive; Activity [32]: inactive; Activity [33]: inactive; Activity [34]: inactive
COc1ccc(-c2oc3c(OC)c(OC)cc(O)c3c(=O)c2O)cc1 [TAMBULIN] | 78.6 |  |  |  |  |  | 81.1 |  | 73.3 |  | 64.9 |  | Activity [25]: 104.7%; Activity [27]: 100.2%; Activity [29]: 98.6%
CCCCCCCCC/C=C/C=C/C(=O)NCC(C)(C)O [TETRAHYDROBUNGEANOOL] | 6.7 | 82.7 |  |  |  |  | 74 |  | 0 |  | 0 |  | Activity [22]: 58.3%
